Shown are actives, neighbours in structure and some others; about 3.5% of the full set was active somewhere.
MrgX1 antagonist: antagonists of human MrgX1 receptor, primary screen, HEK293 cells, Fluo-4 calcium flux; Mas-related G-protein coupled receptor member X1 (Homo sapiens), Q96LB2; 310,000 compounds, 1.3% hits; B-score at 10 µM; BAM8-22 antagonism; stronger effect = lower value;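 active = calcium-response B-score plate-corrected more than 3 library SD below zero, starting fluorescence within 5 deviations, no agonist response on first addition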;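 also: peak minus trough fluorescence over baseline after final BAM8-22 challenge near maximal dose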
Target sequence (Q96LB2 whole entry, looked up): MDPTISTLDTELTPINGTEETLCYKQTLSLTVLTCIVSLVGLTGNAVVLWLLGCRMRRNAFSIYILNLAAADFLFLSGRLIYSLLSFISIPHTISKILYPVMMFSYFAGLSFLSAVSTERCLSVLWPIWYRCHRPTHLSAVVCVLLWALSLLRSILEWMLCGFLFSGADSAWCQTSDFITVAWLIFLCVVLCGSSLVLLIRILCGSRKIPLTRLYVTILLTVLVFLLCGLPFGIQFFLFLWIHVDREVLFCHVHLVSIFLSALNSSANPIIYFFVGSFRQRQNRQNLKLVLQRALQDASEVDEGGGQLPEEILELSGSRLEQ
MrgX1 agonist: agonists of human MrgX1 receptor, primary screen, HEK293 cells, Fluo-4 calcium flux | Mas-related G-protein coupled receptor member X1 (Homo sapiens), Q96LB2 | Fluo-4 calcium fluorescence, agonist mode; stronger effect = higher value | B-score at 10 µM | 310,000 compounds, 0.44% hits | AID 588627, 2011;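 active = calcium response B-score plate-corrected fluorescence ratio at least 3 library SD, with starting fluorescence B-score inside 5 SD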
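System: HEK293 cells stably expressing human MrgX1 receptor; Dosing: test compound in the initial addition of three; Schedule: overnight plating, then 30 min 37 °C plus 30 min room-temperature dye loading; Detection: kinetic calcium dye fluorescence, Fluo-4 NW; Controls: per-plate positive and negative controls for Z′ factor.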
RGS4 pot: RGS4 potentiators or activators, primary screen, cell-based, HEK293 M3R inducible RGS4, calcium flux. AID 463111, 2010. carbachol calcium flux Fluo4; stronger effect = lower value. 310,000 compounds, 0.92% hits. B-score at 10 µM;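 active = B-score of the integrated calcium signal more than 4 SD below the library mean, with starting fluorescence not abnormally high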;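 also: negative B-score means reduced calcium response which marks RGS4 activation or potentiation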
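Material: M3R-expressing HEK293 line, RGS4 induced by doxycycline | Schedule: Overnight RGS4 induction, 30 min dye load 37 °C, 20 min compound RT | Measured by: Fluo4 fluorescence kinetic imaging of calcium | Read-out: Integrated calcium ratio converted to B score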
RGS4 inh: RGS4 inhibitors, primary screen, cell-based, HEK293 M3R inducible RGS4, calcium flux; Regulator of G-protein signaling 4 (Homo sapiens), P49798; Fluo-4 calcium flux; stronger effect = higher value; triggered by carbachol at its EC20; B-score at 10 µM; 310,000 compounds, 0.45% hits; AID 463165, 2010;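 active = B-score, a plate-corrected calcium signal, over three deviations above library mean, with baseline fluorescence within five deviations of library mean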;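 also: RGS4 expression induced by doxycycline in cells with stable M3 receptor; B-score is computed from the integrated fluorescence ratio over baseline after carbachol; higher B-score means a larger calcium signal and so more RGS4 inhibition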
Target sequence (P49798 whole entry, looked up): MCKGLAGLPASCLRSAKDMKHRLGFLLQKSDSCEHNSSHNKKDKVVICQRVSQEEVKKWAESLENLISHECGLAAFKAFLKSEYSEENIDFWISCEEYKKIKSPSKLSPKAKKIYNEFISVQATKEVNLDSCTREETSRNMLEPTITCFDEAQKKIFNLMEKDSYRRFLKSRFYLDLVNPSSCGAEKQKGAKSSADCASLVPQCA
MrgX1 PAM: positive allosteric modulators of MrgX1, primary screen, HEK293 cells, Fluo-4 calcium flux; AID 588675, 2011; B-score at 10 µM; FDSS; stronger effect = higher value; 310,000 compounds, 0.63% hits;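 active = plate-corrected calcium response at least 3 library SD above typical, normal starting fluorescence, not activating the receptor alone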;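 also: compound read alongside a low EC10 to EC30 dose of BAM8-22 agonist; peak minus trough fluorescence over baseline measured at the second addition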
RGS4 block valid: enhanced carbachol calcium response, M3R/RGS4 cells, RGS4 inhibitor project, cell-based, validation screen, HEK293 M3R/RGS4, calcium flux | carbachol calcium Fluo-4 fluorescence; carbachol added at its EC20; 0 = buffer wells, 100 = carbachol control | calcium response, % at 10 µM | shares compounds with RGS4 inh | 1,700 compounds, 65% hits;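 active = duplicate-averaged calcium response above the buffer-only control mean plus 5 SD of those controls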;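 also: integrated fluorescence ratio F max minus min over baseline F0; higher response in RGS4-induced cells means RGS4 inhibition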
RGS4 uninduced: carbachol calcium response in non-induced M3R cells, confirmation, counter-screen for RGS4 inhibitor project, cell-based, HEK293 M3R. AID 493000, 2010. shares compounds with RGS4 inh. carbachol calcium Fluo-4; submaximal (EC20) carbachol stimulus; buffer wells 0%, carbachol control wells 100%. 1,900 compounds, 20% hits. activity (percent), % at 10 µM; call rule not given here;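 also: RGS4 induction absent so cells express M3R without RGS4; higher means more calcium signal and flags a non-specific hit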
M3R basal Ca ctr: second counter-screen for RGS4 inhibitors: non-induced cells without carbachol; shares compounds with RGS4 inh; HEK293 M3R/RGS4 non-induced, Fluo-4 calcium, no carbachol; normalised: buffer wells 0%, carbachol wells 100%; calcium response (agonist-mode artifact), % at 10 µM; 1,900 compounds, 22% hits;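 active = duplicate-averaged calcium rise in uninduced cells above buffer wells' mean plus 5 SD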
Active calls of the source: *; i = inactive; nt = no result shown.

SMILES	MrgX1 antagonist	MrgX1 agonist	RGS4 pot	RGS4 inh	MrgX1 PAM	RGS4 block valid	RGS4 uninduced	M3R basal Ca ctr
CC(OC(=O)c1ccc(NS(=O)(=O)c2ccc3[nH]c(=O)[nH]c3c2)cc1)C(=O)Nc1ccc(Cl)cc1 (stereo not given)	i	i	i	i	i	i	i	i
Cc1csc(NC(=O)COCC(=O)O)c1-c1nc2ccccc2s1	i	i	i	6.8*	i	22%*	i	i
Cn1c(CCNC(=O)c2ccccc2)nc2cc(NC(=O)c3ccco3)ccc21	i	i	i	i	i	i	i	i
COc1ccccc1N/C=C/C(=C(C#N)C#N)N(C)C	i	i	i	i	i	nt	nt	nt
CCc1cc(OCCCCNCc2ccccc2)ccc1Cl	i	i	i	i	i	nt	nt	nt
CCOC(=O)C1CCCN(Cc2cc(=O)oc3cc(C)ccc23)C1 (stereo not given)	i	i	i	i	i	i	i	10%*
COc1ccc(C(=O)CCS(=O)(=O)c2ccc(C)cc2)cc1OC	i	i	i	29*	i	80%*	58%*	20%*
C=CCN1C(=O)/C(=C/c2ccc(-c3ccc(F)cc3)o2)SC1=S	-5.6*	i	i	14*	i	34%*	i	60%*
COC(=O)c1ccc(CSc2nc3ccccc3c(=O)n2Cc2ccco2)o1	i	i	i	i	i	nt	nt	nt
Clc1ccc(C2=Nn3c(nnc3-c3n[nH]c4c3CCC4)SC2)cc1Cl	i	i	i	10*	i	24%*	i	i
CCOC(=O)c1cc(-c2ccco2)nn1-c1ccc(C)cc1	i	i	i	i	i	nt	nt	nt
CCCCCCCCCn1ccc(=N)cc1	i	i	i	i	i	nt	nt	nt
Cc1cccc(Nc2nc(N)c([N+](=O)[O-])c(NCc3ccco3)n2)c1	i	i	i	i	i	i	i	i
O=C(/C=C/c1cccc(Cl)c1)c1ccc([N+](=O)[O-])o1	i	i	i	14*	i	18%*	34%*	7.0%*
O=c1[nH]c(/C=C/c2ccc([N+](=O)[O-])cc2)c([N+](=O)[O-])c(=O)[nH]1	i	i	i	i	i	i	i	i
CCOC(=O)C1CCN(Cc2nc3ccccc3c(=O)n2-c2ccc(F)cc2)CC1	i	i	i	5.4*	i	i	i	i
CCOC(=O)C1(CCOc2ccccc2)CCN(Cc2cccc3nonc23)CC1	i	i	i	i	i	nt	nt	nt
O=C(CN1CCCCC1)N1CCCc2ccccc21	i	i	i	i	i	nt	nt	nt
COc1cccc(C2CC(c3c(-c4ccccc4)c4cc(Cl)ccc4[nH]c3=O)=NN2S(C)(=O)=O)c1OC (stereo not given)	i	i	i	5.2*	i	9.0%*	i	80%*
COc1cccc(Cn2c(=O)c3[nH]cnc3n(-c3ccccc3C)c2=O)c1	i	i	i	i	i	nt	i	i
Cc1nc2c(C)cccn2c1/C(O)=C1\C(=O)C(=O)N(CCN(C)C)C1c1ccncc1 (stereo not given)	i	i	i	i	i	nt	nt	nt
CC1CCN(c2c(NCC3CCC(C(=O)NCc4ccccc4)CC3)c(=O)c2=O)CC1 (stereo not given)	i	i	i	i	i	nt	i	i
Cc1ccccc1OCC(=O)Nc1cc(Cl)ccc1Oc1ccccc1	i	i	i	i	i	nt	nt	nt
COC(C(=O)Nc1ccccc1C(=O)N1CCOCC1)c1ccccc1 (stereo not given)	i	i	i	i	i	nt	nt	nt
COc1cc(/C=C(/C(=O)c2cccs2)c2nc3ccccc3[nH]2)ccc1O	i	i	i	9.2*	i	18%*	i	i
SMILES	MrgX1 antagonist	MrgX1 agonist	RGS4 pot	RGS4 inh	MrgX1 PAM	RGS4 block valid	RGS4 uninduced	M3R basal Ca ctr
O=C(O)c1ccc2c(=O)n3c(nc2c1)/C(=C/c1ccc(Cl)cc1Cl)CC3	i	i	i	19*	i	24%*	i	i
CC1CCN(C2CCN(S(=O)(=O)c3ccc(C(F)(F)F)cc3)CC2)CC1	i	i	i	i	i	nt	nt	nt
Cc1ccc(OCc2cc(C(=O)N3CCC(c4ccccc4Cl)C3)no2)cc1C (stereo not given)	i	i	i	i	i	nt	nt	nt
c1ccc(Cn2nnc3ccccc32)cc1	i	i	i	i	i	nt	nt	nt
CC1CCN(c2nc(-c3ccco3)c3c(c2C#N)CC(C)(C)OC3)CC1	i	i	i	i	i	i	i	15%*
O=S(=O)(/N=C(/Sc1ccccc1)c1ccccc1)c1ccccc1	i	i	i	13*	i	16%*	i	22%*
CC(=O)c1ccc(NC(=O)Oc2ccccc2)cc1	i	i	i	i	i	nt	nt	nt
COCCSc1nnc(NC(=O)COc2ccc3c(c2)OCO3)s1	i	i	i	i	i	nt	nt	nt
CCCN1C(=O)/C(=C/c2nc3ccccc3c(=O)[nH]2)c2ccccc21	i	i	i	11*	i	8.5%*	i	i
O=C(/C=C/c1ccnc2ccccc12)c1cccs1	i	i	i	14*	i	18%*	41%*	i
CCN1C(=O)C(O)(CC(=O)/C=C/C=C/c2ccccc2)c2ccccc21 (stereo not given)	i	i	i	i	i	nt	nt	nt
CC1=C(C(=O)c2ccccc2)C(c2cn(-c3ccccc3)nc2-c2ccc(Cl)cc2)NC(=S)N1 (stereo not given)	i	i	i	4.9*	i	10%*	i	9.0%*
COC(=O)C1(C(F)(F)F)C2C=CC(C2)N1S(=O)(=O)c1ccc(C)cc1 (stereo not given)	i	i	i	i	i	nt	nt	nt
CCOc1ccc(N(CC(=O)NC2CCCCC2)S(=O)(=O)c2c(C)noc2C)cc1	i	i	i	i	i	nt	nt	nt
